Only some compounds are listed: those with a hit (about 3.5% of all), similar ones and a draw of the others.
RGS4 inh: inhibitors of human RGS4. AID 463165. B-score at 10 µM. HEK293 M3R/RGS4 inducible, Fluo-4 calcium flux; active compounds read high; triggered by carbachol at its EC20. hit rate 0.45% among 310,000;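 active = B-score, a plate-corrected calcium signal, over three deviations above library mean, with baseline fluorescence within five deviations of library mean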;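 note: RGS4 expression induced by doxycycline in cells with stable M3 receptor; B-score is computed from the integrated fluorescence ratio over baseline after carbachol; higher B-score means a larger calcium signal and so more RGS4 inhibition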
Target sequence (P49798 whole entry, looked up): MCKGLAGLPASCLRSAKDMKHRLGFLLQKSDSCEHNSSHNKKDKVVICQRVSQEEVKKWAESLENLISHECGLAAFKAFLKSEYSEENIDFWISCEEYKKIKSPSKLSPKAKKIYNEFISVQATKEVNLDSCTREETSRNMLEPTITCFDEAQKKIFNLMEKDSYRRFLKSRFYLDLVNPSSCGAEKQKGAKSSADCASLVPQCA
MrgX1 ag: activates human MrgX1 receptor signaling. Q96LB2. MrgX1-HEK293 cells, Fluo-4 calcium fluorescence, agonist mode; active compounds read high. B-score at 10 µM. hit rate 0.44% among 310,000. AID 588627;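 active = calcium response B-score plate-corrected fluorescence ratio at least 3 library SD, with starting fluorescence B-score inside 5 SD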
Target sequence (Q96LB2 whole entry, looked up): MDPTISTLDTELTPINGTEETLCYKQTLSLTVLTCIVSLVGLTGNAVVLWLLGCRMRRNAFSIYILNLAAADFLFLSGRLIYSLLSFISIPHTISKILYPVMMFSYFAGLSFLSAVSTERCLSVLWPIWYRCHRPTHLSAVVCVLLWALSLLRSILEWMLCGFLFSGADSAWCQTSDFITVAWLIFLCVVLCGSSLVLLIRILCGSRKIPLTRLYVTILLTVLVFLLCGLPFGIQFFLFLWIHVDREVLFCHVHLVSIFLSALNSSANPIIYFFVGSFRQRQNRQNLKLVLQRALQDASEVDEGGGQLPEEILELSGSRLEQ
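System: HEK293 cells stably expressing human MrgX1 receptor; Dosing: test compound in the initial addition of three; Schedule: overnight plating, then 30 min 37 °C plus 30 min room-temperature dye loading; Detection: kinetic calcium dye fluorescence, Fluo-4 NW; Controls: per-plate positive and negative controls for Z′ factor.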
MrgX1 antag: blocks BAM8-22 activation of human MrgX1 receptor | MRGX1-HEK293 calcium flux, Fluo-4, BAM8-22 antagonism; active compounds read low | B-score at 10 µM | AID 588676 | hit rate 1.3% among 310,000;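 active = calcium-response B-score plate-corrected more than 3 library SD below zero, starting fluorescence within 5 deviations, no agonist response on first addition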;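 note: peak minus trough fluorescence over baseline after final BAM8-22 challenge near maximal dose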
MrgX1 PAM: human MrgX1 positive allosteric modulation, primary screen | Q96LB2 | MrgX1-HEK293, Fluo-4 calcium flux, FDSS; active compounds read high | B-score at 10 µM | hit rate 0.63% among 310,000 | AID 588675;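 active = plate-corrected calcium response at least 3 library SD above typical, normal starting fluorescence, not activating the receptor alone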;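 note: compound read alongside a low EC10 to EC30 dose of BAM8-22 agonist; peak minus trough fluorescence over baseline measured at the second addition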
RGS4 act: RGS4 potentiation or activation; HEK293 M3R/inducible RGS4, carbachol calcium flux Fluo4; active compounds read low; B-score at 10 µM; hit rate 0.92% among 310,000;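 active = B-score of the integrated calcium signal more than 4 SD below the library mean, with starting fluorescence not abnormally high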;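 note: negative B-score means reduced calcium response which marks RGS4 activation or potentiation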
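Material: Inducible-RGS4 HEK293 cells carrying M3 receptor; also added: carbachol at ECmax as muscarinic agonist stimulus; incubation: compound preincubation 20 min at room temperature before agonist; signal: Fluo4-AM (2 µM) calcium-flux fluorescence, kinetic read; measure: integrated calcium ratio converted to B score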
MrgX1 antag conf: confirmation of human MrgX1 receptor antagonists | AID 602420 | MrgX1-HEK293, BAM8-22 calcium flux, Fluo-4; active compounds read low | hit rate 19% among 2,300 | shares compounds with MrgX1 antag | remaining BAM8-22 calcium response % of control (active compounds read low), % at 10 µM;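 active = remaining agonist calcium response no higher than 100% minus 3 SD of agonist-only control wells, with starting fluorescence near control levels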;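 note: agonist BAM8-22 given at a near maximal EC90 to ECmax level; peak minus minimum fluorescence divided by baseline after agonist addition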
HEK293 Ca flux: MrgX1 antagonist counter-screen hit in parental HEK293 cells; shares compounds with MrgX1 antag; Fluo-4 calcium fluorescence, FDSS; fluorescence ratio F(max-min)/F0 at 10 µM; hit rate 2% among 4,000; AID 624111;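 active = duplicate-averaged calcium fluorescence ratio at least three times the standard deviation of buffer wells, a nonspecific response in parental cells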
HEK293 Ca counter: counter-screen for MrgX1 allosteric activators: effect in parental HEK293 cells; AID 624114; fluorescence ratio F(max-min)/F0 at 10 µM; shares compounds with MrgX1 antag; hit rate 0.4% among 4,000; parental HEK293 calcium flux, Fluo-4 fluorescence ratio; active compounds read high;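 active = calcium fluorescence ratio, averaged over duplicates, at least 3 SD of the buffer-well ratio, meaning a nonspecific response in receptor-free cells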;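 note: untransfected parental HEK293 lacking MrgX1 used as counterscreen for MrgX1 allosteric activators; fluorescence change taken during the second addition on a kinetic imager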
HEK293 Ca cntr2: counter-screen for MrgX1 activators: effect in parental HEK293 cells | shares compounds with MrgX1 antag | Fluo-4 calcium fluorescence (FDSS); active compounds read high | hit rate 8.7% among 4,000 | fluorescence ratio F(max-min)/F0 at 10 µM;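 active = calcium fluorescence ratio at least three times the spread of buffer wells, meaning a non-specific response in parental cells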
Of the large screens only hits and unclear results are named; the others gave an inactive call (follow-up assays come after a bar, where shown).

O=C(c1ccccc1)c1ccc(CN2C(=O)c3ccccc3C2=O)o1	MrgX1 antag -5.2 | MrgX1 antag conf inactive | HEK293 Ca flux inactive | HEK293 Ca counter inactive | HEK293 Ca cntr2 inactive
COc1ccc(NC2c3ccccc3C(=O)N2Cc2ccco2)cc1OC (stereo unspecified)	MrgX1 antag -5.36 | MrgX1 antag conf inactive | HEK293 Ca flux inactive | HEK293 Ca counter inactive | HEK293 Ca cntr2 inactive
O=[N+]([O-])c1ccc(-c2nc3ccc([N+](=O)[O-])cc3[nH]2)cc1	MrgX1 antag -10 | MrgX1 antag conf inactive | HEK293 Ca flux inactive | HEK293 Ca counter inactive | HEK293 Ca cntr2 inactive
COc1ccc(CC(=O)Oc2ccc(C(C)C)cc2)cc1S(=O)(=O)N1CCOCC1	none
c1coc(C2Nc3ccccc3-c3nc4ccccc4n32)c1 (stereo unspecified)	MrgX1 antag -6.3 | MrgX1 antag conf inactive | HEK293 Ca flux inactive | HEK293 Ca counter inactive | HEK293 Ca cntr2 inactive
O=C(NC1=NCCS1)c1cccc(S(=O)(=O)N2CCc3ccccc32)c1	MrgX1 antag -4.9 | MrgX1 antag conf inactive | HEK293 Ca flux inactive | HEK293 Ca counter inactive | HEK293 Ca cntr2 inactive
Cc1c(NC(=O)c2cc(-n3cnnc3)ccc2Cl)cccc1-c1nc2ccccc2s1	none
Brc1ccc(CNc2cc3c(cc2Br)OCCO3)cc1	MrgX1 antag -4.5 | MrgX1 antag conf inactive | HEK293 Ca flux inactive | HEK293 Ca counter inactive | HEK293 Ca cntr2 inactive
COC1CCN(C(=O)CC2C(=O)NCCN2CC2CCCCC2)CC1 (stereo unspecified)	MrgX1 antag -5.31 | MrgX1 antag conf inactive | HEK293 Ca flux inactive | HEK293 Ca counter inactive | HEK293 Ca cntr2 inactive
Cn1c2c(c(=O)n(C)c1=O)C(c1ccc(Cl)cc1)C(C#N)=C(N)O2 (stereo unspecified)	none
Cc1ccc(SCCNS(=O)(=O)c2ccc(F)cc2)cc1	none
COc1ccccc1-n1c(C)nc2cc(C(=O)O)ccc21	MrgX1 antag -4.8 | MrgX1 antag conf inactive | HEK293 Ca flux inactive | HEK293 Ca counter inactive | HEK293 Ca cntr2 inactive
O=C(CCN1CCC(c2ccccc2)C1)c1ccccc1 (stereo unspecified)	MrgX1 antag -5.2 | MrgX1 antag conf inactive | HEK293 Ca flux inactive | HEK293 Ca counter inactive | HEK293 Ca cntr2 inactive
COc1cc(C(=O)NC(C)c2ccc3ccccc3c2)cc(Cl)c1O (stereo unspecified)	none
COc1ccc(CC(=O)NCc2cccs2)cc1	MrgX1 antag -6.6 | MrgX1 antag conf inactive | HEK293 Ca flux inactive | HEK293 Ca counter inactive | HEK293 Ca cntr2 inactive
Cc1ccc(N2CCC(N3CCN(C4CCCCC4)C(CCO)C3)CC2)cc1 (stereo unspecified)	none
CN(CCO)c1c2c(nc3cc(-c4cccc(F)c4)nn13)CCCC2	MrgX1 antag -9.6 | MrgX1 antag conf inactive | HEK293 Ca flux inactive | HEK293 Ca counter inactive | HEK293 Ca cntr2 inactive
CCOC(=O)N1CCC(N2CCN(c3cc(C)ccc3C)CC2)CC1	MrgX1 antag -8.8 | MrgX1 antag conf inactive | HEK293 Ca flux inactive | HEK293 Ca counter inactive | HEK293 Ca cntr2 inactive
NS(=O)(=O)c1cc(C(=O)N2CCNC(=O)C2)ccc1Cl	none
CCn1cc([N+](=O)[O-])c(C(=O)Nc2nc(-c3ccc(C)cc3)c(C)s2)n1	MrgX1 antag -10 | MrgX1 antag conf inactive | HEK293 Ca flux inactive | HEK293 Ca counter inactive | HEK293 Ca cntr2 inactive
O=C(Nc1ccccc1N1CCN(C(=O)c2ccccc2)CC1)c1ccc(Cl)cc1	none
COc1ccc2c(c1)OC[C@H]1[C@H]2N2C(=O)c3cc(OC)c(OC)cc3NC(=O)[C@@]2(C)[C@H]1c1ccccc1	none (no result: RGS4 inh, RGS4 act)
CCOc1ccc(NC(=O)c2ccc(NC(=O)CSc3nc4ccccc4c(=O)[nH]3)cc2)cc1	none
CCOc1ccc(C(C)=O)cc1CSc1nc2nc(C)cc(C)n2n1	MrgX1 antag -5.7 | MrgX1 antag conf 69% | HEK293 Ca flux inactive | HEK293 Ca counter inactive | HEK293 Ca cntr2 inactive
CC1CCN(CC(=O)Nc2ccc(S(=O)(=O)N3CCCCC3)cc2)CC1	none
COc1cccc(C(=O)NN2C(=S)N(c3ccccc3)C(=O)C2CC(N)=O)c1 (stereo unspecified)	none
O=C(NCCO)c1ccc2[nH]c3c(c2c1)CCCC3	MrgX1 antag -6.5 | MrgX1 antag conf inactive | HEK293 Ca flux inactive | HEK293 Ca counter inactive | HEK293 Ca cntr2 inactive
COc1cc(C(=O)NCCOc2ccccc2)c(Br)c(OC)c1OC	none
O=C(COC(=O)c1ncc(Cl)c(Cl)c1Cl)NC(=O)c1ccccc1	none
O=C(CSc1cn[nH]n1)Nc1ccccc1C(=O)O	none
CCn1c(CC(=O)Nc2ccc(F)cc2)nnc1SCC(=O)NC1CCCC1	none
CC1CCCC(C)N1C(=O)CSCc1ccc(Cl)cc1 (stereo unspecified)	MrgX1 antag -4.7 | MrgX1 antag conf inactive | HEK293 Ca flux inactive | HEK293 Ca counter inactive | HEK293 Ca cntr2 inactive
O=C(NCc1nnc(SCC(=O)N2CCCC2)o1)c1c(F)cccc1F	none
Cc1onc(-c2c(Cl)cccc2Cl)c1C(=O)N1CCOCC1	none
O=C(c1cc(-c2ccc(Cl)cc2Cl)on1)N1CCCCCC1	MrgX1 antag -5.3 | MrgX1 antag conf inactive | HEK293 Ca flux inactive | HEK293 Ca counter inactive | HEK293 Ca cntr2 inactive
Cn1c(SCC(=O)Nc2nncs2)nnc1C1CC1	none
O=C(CSc1nnnn1-c1cccc2c1CCCC2)NC1CCCC1	MrgX1 antag -4.5 | MrgX1 antag conf inactive | HEK293 Ca flux inactive | HEK293 Ca counter inactive | HEK293 Ca cntr2 inactive
COc1ccc2[nH]c3c(c2c1)CCN1C(=O)N([C@@H](C)C(=O)NCc2ccccc2)C(=O)[C@]31C	MrgX1 antag -8.64 | MrgX1 antag conf inactive | HEK293 Ca flux inactive | HEK293 Ca counter inactive | HEK293 Ca cntr2 inactive
O=C(/C=C\c1ccccc1)Nc1nccs1	none
O=C(NNC(=O)C1CCCCC1)c1cnccn1	none
CCN(CC(=O)Nc1ccc2c(c1)OCCO2)C(=O)/C=C/c1ccccc1	none
O=C1OCC2=C1C(c1ccc(F)cc1)CC(=O)N2c1ccc(F)cc1 (stereo unspecified)	none
C=CCNC(=S)NC(CC(=O)OC)c1ccc2c(c1)OCO2 (stereo unspecified)	none
CN(C(=O)CO/N=C/c1ccc(OC(F)F)cc1)C1CCS(=O)(=O)C1 (stereo unspecified)	none
